Measurements published in ChEMBL document CHEMBL1177875, “Antitumor activity of (-)-alpha-bisabolol-based thiosemicarbazones against human tumor cell lines” (2010).

Legend:
Type in all cases: functional
[1] = system: UACC-62; assay: Cytotoxicity against human UACC62 cells by sulforhodamine B assay
Summary of the method: (§1)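 Growth of the human tumor cell line was read colorimetrically with sulforhodamine B, following the NCI standard protocol, with doxorubicin as positive control. Compounds were tested at four concentrations in 10-fold dilutions (0.25 to 250). Dose-response curves gave GI50 (the concentration for 50% growth inhibition), TGI (total growth inhibition) and LC50 (50% cell death).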

[2] = Cytotoxicity against human PCO3 cells by sulforhodamine B assay; conditions: for CC50: read-out: LC50 (the source's name); summary of the method: as §1
[3] = system: OVCAR-3; assay: Cytotoxicity against human OVCAR-3 cells by sulforhodamine B assay; conditions: for CC50: read-out: LC50 (the source's name); summary of the method: as §1
[4] = Cytotoxicity against human NCI/ADR cells by sulforhodamine B assay; conditions: NCI/ADR-RES; for CC50: read-out: LC50 (the source's name); summary of the method: as §1
[5] = system: NCI-H460; assay: Cytotoxicity against human NCI-H460 cells by sulforhodamine B assay; conditions: for CC50: read-out: LC50 (the source's name); summary of the method: as §1
[6] = system: MCF7; assay: Cytotoxicity against human MCF7 cells by sulforhodamine B assay; conditions: for CC50: read-out: LC50 (the source's name); summary of the method: as §1
[7] = system: HT-29; assay: Cytotoxicity against human HT-29 cells by sulforhodamine B assay; conditions: for CC50: read-out: LC50 (the source's name); summary of the method: as §1
[8] = system: K562; assay: Cytotoxicity against human K562 cells by sulforhodamine B assay; conditions: for CC50: read-out: LC50 (the source's name); summary of the method: as §1

| SMILES | GI50 [1] | LC50 (50% cell kill) [1] | TGI [1] | GI50 [2] | TGI [2] | CC50 [2] | GI50 [3] | TGI [3] | CC50 [3] | GI50 [4] | TGI [4] | CC50 [4] | GI50 [5] | TGI [5] | CC50 [5] | GI50 [6] | TGI [6] | CC50 [6] | GI50 [7] | TGI [7] | also measured |
| --- | --- | --- | --- | --- | --- | --- | --- | --- | --- | --- | --- | --- | --- | --- | --- | --- | --- | --- | --- | --- | --- |
| CC1=CC[C@@H]([C@@](C)(O)CCCC(C)(C)NC(=S)N/N=C\c2ccc(Cl)cc2)CC1 | 7.35 µM | 40.6 µM | 13.8 µM | 7.58 µM | 22.7 µM | 48.5 µM | 6.66 µM | 12.8 µM | 40.6 µM | 7.58 µM | 36.4 µM | > 100 µM | 8.72 µM | > 100 µM | > 100 µM | 6.89 µM | 15.8 µM | 44.3 µM | 7.35 µM | 22.6 µM | CC50 [7]: 47.3 µM; GI50 [8]: 0.04 µM; TGI [8]: 0.73 µM; CC50 [8]: 10.3 µM |
| CC1=CC[C@@H]([C@@](C)(O)CCCC(C)(C)NC(=S)N/N=C\c2ccccc2Cl)CC1 | 53.3 µM | > 100 µM | > 100 µM | 18.8 µM | > 100 µM | > 100 µM | 42 µM | > 100 µM | > 100 µM | > 100 µM | > 100 µM | > 100 µM | 24.6 µM | > 100 µM | > 100 µM | 31.2 µM | > 100 µM | > 100 µM | 23.7 µM | > 100 µM | CC50 [7]: > 100 µM; GI50 [8]: 0.15 µM; TGI [8]: 4.11 µM; CC50 [8]: 8.5 µM |
